# MrgX1 ag = activates human MrgX1 receptor signaling; Q96LB2; MrgX1-HEK293 cells, Fluo-4 calcium fluorescence, agonist mode; stronger effect = higher value; B-score at 10 µM; actives 0.44% (n = 310,000); AID 588627;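 active = calcium response B-score plate-corrected fluorescence ratio at least 3 library SD, with starting fluorescence B-score inside 5 SD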
# Target sequence (Q96LB2 whole entry, looked up): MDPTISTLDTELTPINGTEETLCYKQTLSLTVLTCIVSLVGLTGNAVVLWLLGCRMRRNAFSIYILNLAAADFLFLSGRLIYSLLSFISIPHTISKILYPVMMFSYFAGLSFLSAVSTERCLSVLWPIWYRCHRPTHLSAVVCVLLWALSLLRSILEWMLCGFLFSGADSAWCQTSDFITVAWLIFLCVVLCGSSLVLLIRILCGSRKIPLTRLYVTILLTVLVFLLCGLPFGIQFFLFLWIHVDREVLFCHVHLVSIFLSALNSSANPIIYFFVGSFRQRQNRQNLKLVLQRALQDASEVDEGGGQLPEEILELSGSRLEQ
#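 Material: MrgX1-expressing HEK293 cells / Dosing: compound as first of three additions / Incubation: overnight seeding, then 1 h dark dye loading / Signal: Fluo-4 NW calcium fluorescence / Evaluation: B-scored fluorescence response ratio / Benchmarks: positive and negative control wells on each plate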
# MrgX1 antag = human MrgX1 receptor antagonism, primary screen; AID 588676; actives 1.3% (n = 310,000); B-score at 10 µM; MRGX1-HEK293 calcium flux, Fluo-4, BAM8-22 antagonism; stronger effect = lower value;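 active = calcium-response B-score plate-corrected more than 3 library SD below zero, starting fluorescence within 5 deviations, no agonist response on first addition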;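 also: peak minus trough fluorescence over baseline after final BAM8-22 challenge near maximal dose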
# RGS4 inh = inhibitors of human RGS4; AID 463165; HEK293 M3R/RGS4 inducible, Fluo-4 calcium flux; stronger effect = higher value; triggered by carbachol at its EC20; actives 0.45% (n = 310,000); P49798; B-score at 10 µM;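 active = B-score, a plate-corrected calcium signal, over three deviations above library mean, with baseline fluorescence within five deviations of library mean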;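 also: RGS4 expression induced by doxycycline in cells with stable M3 receptor; B-score is computed from the integrated fluorescence ratio over baseline after carbachol; higher B-score means a larger calcium signal and so more RGS4 inhibition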
# Target sequence (P49798 whole entry, looked up): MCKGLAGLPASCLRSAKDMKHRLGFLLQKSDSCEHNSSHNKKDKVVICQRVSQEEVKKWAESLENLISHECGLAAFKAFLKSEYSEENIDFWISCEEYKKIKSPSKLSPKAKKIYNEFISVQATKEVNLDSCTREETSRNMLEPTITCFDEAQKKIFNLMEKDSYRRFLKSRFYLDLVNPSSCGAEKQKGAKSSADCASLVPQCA
# MrgX1 PAM = human MrgX1 positive allosteric modulation, primary screen | actives 0.63% (n = 310,000) | Q96LB2 | AID 588675 | MrgX1-HEK293, Fluo-4 calcium flux, FDSS; stronger effect = higher value | B-score at 10 µM;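 active = plate-corrected calcium response at least 3 library SD above typical, normal starting fluorescence, not activating the receptor alone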;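 also: compound read alongside a low EC10 to EC30 dose of BAM8-22 agonist; peak minus trough fluorescence over baseline measured at the second addition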
# RGS4 pot = potentiators or activators of RGS4; HEK293 M3R/inducible RGS4, carbachol calcium flux Fluo4; stronger effect = lower value; B-score at 10 µM; actives 0.92% (n = 310,000);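 active = B-score of the integrated calcium signal more than 4 SD below the library mean, with starting fluorescence not abnormally high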;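 also: negative B-score means reduced calcium response which marks RGS4 activation or potentiation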
#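 Detection: kinetic calcium fluorescence imaging with Fluo4-AM dye, 2 µM / Material: HEK293 cells with stable M3R and inducible RGS4 / Schedule: recording 10 s baseline at 1 Hz, 100 s post-agonist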
# Active calls of the source: *; i = inactive; x = no result given. Most compounds without a hit are left out; they make up all but 3.5% or so of the library.
SMILES,MrgX1 ag,MrgX1 antag,RGS4 inh,MrgX1 PAM,RGS4 pot
CCN(CC)CCCNC(=O)Cn1nc([N+](=O)[O-])c(Cl)c1C,i,i,i,i,i
O=C(c1ccccc1)c1ccc(OCCCN2CCCCC2)cc1,i,i,i,i,-7.2*
CC(C)c1ccc(S(=O)(=O)NCc2ccc3c(c2)OCO3)cc1,i,i,i,i,i
CCN(CC)CCNC(=O)c1c(C)n(-c2ccccc2)c2cc(Br)c(OC)cc12,i,-7.3*,i,i,i
CCN(CC)CCOC(=O)c1ccc(NC(=O)C2(c3ccccc3)CCCC2)cc1,i,i,i,i,-7.4*
CCOC(=O)c1ccc(NC(=O)Cn2ncc(Cl)c(Cl)c2=O)cc1,i,-5.2*,i,i,i
CN(C)c1ccc(C2CC(=O)C=C(Nc3ccccc3N)C2)cc1 (stereo not given),i,i,i,i,i
Cc1nnc(SCC(=O)NC(=O)NC(C)C)s1,i,i,i,i,i
O=C(NNS(=O)(=O)c1ccccc1)c1cccc([N+](=O)[O-])c1,i,i,i,i,i
CC(C)c1nnc(SCC(=O)N2CCc3ccccc32)n1N,i,i,i,i,i
O=C(CCNC(=O)c1ccco1)Nc1ccccc1N1CCOCC1,i,i,i,i,i
C#CCOCCOCCOCCNc1nc(N2CCN(C(=O)CCCCCCCCCCNC(=O)Cn3cc(CCCCCN)nn3)CC2)nc(N2CCN(C(=O)CCCCCCCCCCNC(=O)[C@@H]([C@H](C)O)n3cc(C)nn3)CC2)n1,i,i,x,11*,x
CN1CCN(c2ccc(C(=O)NC3CCCCC3)cc2[N+](=O)[O-])CC1,i,i,i,i,i
Cc1ccc(S(=O)(=O)Nc2c(O)ccc3ccccc23)cc1,47*,i,i,i,i
O=C(NCc1ccccn1)c1ccc(Cl)cc1Cl,i,i,i,i,i
Cc1cc(C(F)(F)F)c(C#N)c(Sc2ccccc2)n1,i,i,i,9.6*,i
CN(C)c1cc[n+](CC(=O)Nc2ccc(Oc3ccccc3)cc2)cc1,i,i,i,i,-9.1*
NC(=S)N=Nc1ccc(NN=C(N)N)cc1,31*,i,i,i,i
CC1(C)COCN1S(=O)(=O)c1ccc(C(=O)Nc2nnc(-c3ccc(Cl)s3)o2)cc1,80*,i,i,i,i
CC(=O)Oc1cc(O)c2c(=O)c(OC(C)=O)c(-c3ccc(OC(C)=O)c(OC(C)=O)c3)oc2c1,i,i,i,8*,i
Cc1cc(NC(=O)CCCn2ccc([N+](=O)[O-])n2)n(Cc2ccc(F)cc2)n1,i,i,i,i,i
O=C(Nc1cc(C(F)(F)F)ccc1Cl)c1ccncc1,i,i,i,i,i
O=[N+]([O-])c1cc([N+](=O)[O-])c(Oc2cccc(Cl)c2Cl)cc1NN1CCCCC1,i,i,i,i,-8.2*
CC1=NN(c2ccc([N+](=O)[O-])cc2)C(=O)/C1=C\N(C)C,i,i,i,i,i
C=CC[n+]1c(-c2ccc(C)cc2)csc1Nc1c(C)n(C)n(-c2ccccc2)c1=O,i,i,i,i,-7.9*
SMILES,MrgX1 ag,MrgX1 antag,RGS4 inh,MrgX1 PAM,RGS4 pot
O=c1oc2ccccc2cc1-c1csc(NN=C2CCCCC2)n1,i,i,i,i,-7.5*
O=C(NCCN1C(=O)S/C(=C\c2ccc(OC(F)F)cc2)C1=O)[C@@H]1CCCN1C(=O)c1cccs1,i,i,i,8.2*,i
COCc1ccc(CN2CCC(C(=O)Nc3cccc(-c4cccc(Cl)c4)c3)CC2)o1,i,i,i,i,-8.1*
CCOc1cc(N2CCOCC2)c(OCC)cc1NC(=O)CN1C(=O)NC(C)(C2CC2)C1=O (stereo not given),i,-4.7*,i,i,i
CCNC(=O)COC(=O)c1cccc(Br)c1,i,i,i,i,i
CCNC(=S)NNC(=O)c1cccnc1,i,-5.3*,i,i,i
COc1ccccc1NS(=O)(=O)c1cccc(C(=O)NCC(c2ccccc2OC)N2CCCC2)c1 (stereo not given),i,-5.7*,i,i,i
O=C(NC(Nc1nc2ccc([N+](=O)[O-])cc2s1)(C(F)(F)F)C(F)(F)F)c1ccccc1Cl,i,-5.5*,i,i,i
CCOC(=O)c1ccc(-n2c(CCC(=O)O)ccc2-c2cccs2)cc1,i,i,i,i,i
Cc1c(C(=O)Nc2ccc(Cl)cc2)c2ccccn2c1C(=O)c1ccc([N+](=O)[O-])cc1,i,i,i,i,-8.2*
Cc1ccc(S(=O)(=O)NCCC(=O)NCC(c2ccco2)N2CCCCC2)cc1C (stereo not given),i,i,i,i,i
CCN1C(=O)CSC1=NC12CC3CC(CC(C3)C1)C2,i,i,i,i,i
O=C(O)CCn1c(SCCOc2ccccc2F)nc2ccccc21,i,i,i,i,i
Cc1cccc(N2CCN(C(=O)c3cn4ccccc4n3)CC2C)c1 (stereo not given),i,i,i,i,i
CC(C)(C)OC(=O)NCCCC1=CC2=CC(=O)C(C)(OC(=O)c3ccc(Cl)nc3)C(=O)C2=CO1 (stereo not given),i,-5*,i,i,i
CC(=O)c1nn(-c2cccc(Br)c2)cc1C(=O)c1ccc(Cl)cc1,i,i,i,i,i
CC(C)c1c(Cl)c(O)c(-c2ccccc2)c(=O)n1-c1ccc(F)cc1,i,-5.3*,i,i,i
FC(F)(F)c1cccc(Cc2noc(CN3C[C@@H]4CCC[C@H]3C4)n2)c1,i,i,i,i,i
O=C(Oc1ccc(C(=S)N2CCOCC2)cc1)c1ccccc1F,i,i,i,i,i
COc1ccc(C(=O)C2CCCN(C(=O)c3ccoc3C)C2)cc1F (stereo not given),i,i,i,i,i
COC(=O)c1ccc(N2CCc3ccccc32)c([N+](=O)[O-])c1,i,i,i,7.7*,i
CCCCCC[N+](C)(C)CC/C=C1/c2ccccc2Sc2ccc(Cl)cc21,i,i,i,i,-9.5*

# Screening data as filed in PubChem BioAssay.
